From ChEMBL document CHEMBL4725355, “Design, Synthesis, and Preclinical Evaluation of 3-Methyl-6-(5-thiophenyl)-1,3-dihydro-imidazo[4,5-b]pyridin-2-ones as Selective GluN2B Negative Allosteric Modulators for the Treatment of Mood Disorders” (J Med Chem, 2020)
Converted amounts (≈) assume the structure as drawn.

Tests used:
[1] = Negative allosteric modulation of human GluN1a/GluN2D receptor expressed in CHO cells assessed as inhibition of glutamate and glycine-induced calcium flux preincubated for 5 mins followed by glutamate and glycine addition and measured after 5 mins by calcium 5 dye based FLIPR assay; assay type: cell-based
Method in brief: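 Tet-On CHO T-Rex cells expressing hGluN1a with GluN2A, 2B, 2C or 2D, plated at 20,000 cells/well and induced 24 h before the assay in the presence of ketamine. Cells loaded 1 h at room temperature with Calcium 5 dye, pH 7.4 HEPES buffer. Compound added 5 min, then glutamate (~EC80) plus 10 µM glycine for 5 min; FLIPR fluorescence normalized to control wells. Three independent runs in duplicate (two for some).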

[2] = Solubility of compound in phosphate buffer at pH 2 measured after 3 days; assay type: physicochemical; settings: time 3 day
Method in brief: (§1)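 Solubility in aqueous buffer at pH 2 and pH 7, and in simulated gastric and intestinal fluids.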

[3] = biological target: Voltage-gated inwardly rectifying potassium channel KCNH2 (Homo sapiens, UniProt Q12809); experiment: Inhibition of human ERG expressed in CHO cells measured after 5 mins by Qpatch method; assay type: cell-based
Method in brief: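 CHO cells stably expressing hERG, whole-cell QPatch. Vehicle applied 5 min, then 0.3, 3.0, 10 and 30 µM in rising order, each concentration applied twice. Current measured after 5 min as the average of 3 voltage pulses; block taken relative to vehicle pretreatment, mean ± SEM.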

[4] = Metabolic stability in human liver microsomes assessed as extraction ratio at 1 uM after 5 to 60 mins in presence of NADPH by LC-MS/MS analysis; assay type: ADME, Microsome; settings: time 5-60 min, read-out: ERH
Method in brief: (§2)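 Human and rat liver microsomes, run in duplicate; stability reported as microsomal extraction ratio.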

[5] = Metabolic stability in rat liver microsomes assessed as extraction ratio at 1 uM after 5 to 60 mins in presence of NADPH by LC-MS/MS analysis; assay type: ADME, Microsome; settings: time 5-60 min, read-out: ERH; method in brief: as §2
[6] = Half life in Sprague-Dawley rat at 0.5 mg/kg, iv or 2.5 mg/kg, po using 1:1 PEG-400/water formulation by LC-MS/MS analysis; assay type: ADME, organism-based; settings: in vivo
Method in brief: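 Rats dosed 0.5 mg/kg i.v. and 2.5 mg/kg p.o., n=3 ± SD. Default vehicle is 20% HP-β-CD; one PK set used 1:1 PEG400/water and another 30% SBE-β-CD.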

[7] = Cmax in Sprague-Dawley rat at 0.5 mg/kg, iv or 2.5 mg/kg, po using 1:1 PEG-400/water formulation by LC-MS/MS analysis; assay type: ADME, organism-based; design: dose 2.5 mg/kg; settings: in vivo
Method in brief: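 Rat IV/PO PK at 0.5 mg/kg IV and 2.5 mg/kg PO, dosed in 1:1 PEG400/water, n=3.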

[8] = Drug level in Sprague-Dawley rat brain hippocampus at 0.03 mg/kg, iv after 120 min by LC-MS/MS analysis; assay type: ADME, organism-based; settings: read-out: Drug uptake
Method in brief: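 Single i.v. dose of 0.03 mg/kg in 50% (w/v) PEG/water, pH 7.4; rats n=3 per group, killed at 5, 10, 30, 60 and 120 min. Cerebellum, cortex, striatum and hippocampus dissected, weighed and homogenized; drug quantified by LC-MS/MS and normalized to tissue weight. P<0.05 taken as significant versus cerebellum.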

[9] = Intrinsic clearance in human liver microsomes at 1 uM after 5 to 60 mins in presence of NADPH by LC-MS/MS analysis; assay type: ADME, Microsome; settings: time 5-60 min, read-out: CLH
Cytochrome P450 3A4 [10] = biological target: T1, Cytochrome P450 3A4 (Homo sapiens, UniProt P08684); experiment: Inhibition of CYP3A4 in human liver microsomes using testosterone as substrate measured after 15 mins by LC-MS/MS analysis; assay type: ADME
Method in brief: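 Human liver microsomes incubated with isoform-specific probe substrates and the test compound at concentrations up to 20 µM. IC50 derived from inhibition of metabolite formation; mean of two independent experiments, with known specific inhibitors as positive controls.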

Cytochrome P450 3A4 [11] = biological target: T1, Cytochrome P450 3A4; experiment: Time-dependent inhibition of CYP3A4 in human liver microsomes at 10 uM using midazolam as substrate by LC-MS/MS analysis; assay type: ADME
Method in brief: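 CYP3A4 time-dependent inhibition in human liver microsomes. The compound (0.4 to 10 μM) was tested with and without 30 min preincubation. IC50 was taken from percent activity remaining versus vehicle, averaged over two independent experiments. A >2-fold IC50 shift after preincubation was the threshold for time-dependent inhibition.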

[12] = Volume of distribution at steady state in dog at 0.1 mg/kg, iv by LC-MS/MS analysis; assay type: ADME, organism-based, Canis lupus familiaris; settings: in vivo, read-out: Vdss
[13] = AUC (infinity) in dog at 0.1 mg/kg, iv by LC-MS/MS analysis; assay type: ADME, organism-based, Canis lupus familiaris; design: time infinity, route intravenous, dose 0.1 mg/kg; settings: in vivo
[14] = Half life in dog at 0.5 mg/kg, po by LC-MS/MS analysis; assay type: ADME, organism-based, Canis lupus familiaris; settings: in vivo
[15] = Cmax in mouse at 2.5 mg/kg, po by LC-MS/MS analysis; assay type: ADME, organism-based; design: route oral, dose 2.5 mg/kg; settings: in vivo
[16] = Half life in mouse at 0.5 mg/kg, iv by LC-MS/MS analysis; assay type: ADME, organism-based; settings: in vivo
[17] = Half life in mouse at 2.5 mg/kg, po by LC-MS/MS analysis; assay type: ADME, organism-based; settings: in vivo
[18] = Tmax in Sprague-Dawley rat at 500 mg/kg, po administered via gavage after 24 hrs using HPMC formulation by LC-MS/MS analysis; assay type: ADME, organism-based; settings: in vivo
Method in brief: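 Single oral gavage of a 5% HPMC suspension at 125, 250, 500 or 1000 mg/kg to male Sprague Dawley rats, 3 per group. Plasma was sampled at 6 time points from 0.5 to 24 h.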

[19] = AUC (0 to 24 hrs) in Sprague-Dawley rat at 125 mg/kg, po administered via gavage after 24 hrs using HPMC formulation by LC-MS/MS analysis; assay type: ADME, organism-based; design: route oral, dose 125 mg/kg, time <=24; settings: in vivo
Method in brief: (§3)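 Single oral gavage dose to male Sprague Dawley rats, 3 per dose level. Vehicles were a standard suspension in 5% HPMC (125, 250, 500 or 1000 mg/kg) or a nanosuspension (API:polymer 4:1), with stock diluted in vehicle on the day of dosing (100, 250 or 500 mg/kg). Blood was sampled at time points from 0.5 to 24 h.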

[20] = Cmax in Sprague-Dawley rat at 100 mg/kg, po administered via gavage after 24 hrs using nanosuspension formulation by LC-MS/MS analysis; assay type: ADME, organism-based; design: route oral, dose 100 mg/kg, time 24 hrs; settings: in vivo; method in brief: as §3
[21] = Ratio of Cmax in Sprague-Dawley rat at 500 mg/kg/day, po administered as nanosuspension measured for 14 days to EC70 for ex vivo receptor occupancy at GluN2B in po dosed Sprague-Dawley rat assessed as 3-[3H] 1-(azetidin-1-yl)-2-[6-(4-fluoro-3-methyl-phenyl)pyrrolo[3,2-b]pyridin-1-yl]-ethanone labelling; assay type: ADME, organism-based; settings: 336 h
[22] = AUC (0 to 24 hrs) in Sprague-Dawley rat at 250 mg/kg, po administered via gavage after 24 hrs using nanosuspension formulation by LC-MS/MS analysis; assay type: ADME, organism-based; design: route oral, dose 250 mg/kg, time <=24; settings: in vivo; method in brief: as §3
[23] = Ratio of Cmax in Sprague-Dawley rat at 100 mg/kg, po administered via gavage after 24 hrs using nanosuspension formulation by LC-MS/MS analysis to EC70 for ex vivo receptor occupancy at GluN2B in po dosed Sprague-Dawley rat assessed as 3-[3H] 1-(azetidin-1-yl)-2-[6-(4-fluoro-3-methyl-phenyl)pyrrolo[3,2-b]pyridin-1-yl]-ethanone labelling; assay type: ADME, organism-based
[24] = Solubility of compound in FASSIF at pH 6.8 measured after 3 days; assay type: physicochemical; settings: time 3 day; method in brief: as §1
[25] = Protein binding in human plasma assessed as unbound fraction at 0.5 uM after 6 hrs by equilibrium dialysis method; assay type: ADME, cell-free
[26] = Protein binding in rat plasma assessed as unbound fraction at 0.5 uM after 6 hrs by equilibrium dialysis method; assay type: ADME, cell-free

T1 sequence (P08684 whole entry, canonical isoform): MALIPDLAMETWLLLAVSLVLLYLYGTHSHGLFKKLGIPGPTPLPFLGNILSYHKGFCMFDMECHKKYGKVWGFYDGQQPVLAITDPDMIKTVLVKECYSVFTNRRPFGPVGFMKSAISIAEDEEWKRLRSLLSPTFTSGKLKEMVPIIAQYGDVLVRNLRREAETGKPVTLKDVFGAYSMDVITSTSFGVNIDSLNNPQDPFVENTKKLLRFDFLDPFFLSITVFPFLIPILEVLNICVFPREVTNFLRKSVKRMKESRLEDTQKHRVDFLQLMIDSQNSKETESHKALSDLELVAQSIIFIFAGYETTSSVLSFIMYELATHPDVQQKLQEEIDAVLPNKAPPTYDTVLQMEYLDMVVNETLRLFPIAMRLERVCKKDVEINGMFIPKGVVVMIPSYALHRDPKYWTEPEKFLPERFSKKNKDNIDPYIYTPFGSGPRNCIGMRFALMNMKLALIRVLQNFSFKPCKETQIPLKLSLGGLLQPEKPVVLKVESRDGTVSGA
Voltage-gated inwardly rectifying potassium channel KCNH2, sequence (Q12809 whole entry): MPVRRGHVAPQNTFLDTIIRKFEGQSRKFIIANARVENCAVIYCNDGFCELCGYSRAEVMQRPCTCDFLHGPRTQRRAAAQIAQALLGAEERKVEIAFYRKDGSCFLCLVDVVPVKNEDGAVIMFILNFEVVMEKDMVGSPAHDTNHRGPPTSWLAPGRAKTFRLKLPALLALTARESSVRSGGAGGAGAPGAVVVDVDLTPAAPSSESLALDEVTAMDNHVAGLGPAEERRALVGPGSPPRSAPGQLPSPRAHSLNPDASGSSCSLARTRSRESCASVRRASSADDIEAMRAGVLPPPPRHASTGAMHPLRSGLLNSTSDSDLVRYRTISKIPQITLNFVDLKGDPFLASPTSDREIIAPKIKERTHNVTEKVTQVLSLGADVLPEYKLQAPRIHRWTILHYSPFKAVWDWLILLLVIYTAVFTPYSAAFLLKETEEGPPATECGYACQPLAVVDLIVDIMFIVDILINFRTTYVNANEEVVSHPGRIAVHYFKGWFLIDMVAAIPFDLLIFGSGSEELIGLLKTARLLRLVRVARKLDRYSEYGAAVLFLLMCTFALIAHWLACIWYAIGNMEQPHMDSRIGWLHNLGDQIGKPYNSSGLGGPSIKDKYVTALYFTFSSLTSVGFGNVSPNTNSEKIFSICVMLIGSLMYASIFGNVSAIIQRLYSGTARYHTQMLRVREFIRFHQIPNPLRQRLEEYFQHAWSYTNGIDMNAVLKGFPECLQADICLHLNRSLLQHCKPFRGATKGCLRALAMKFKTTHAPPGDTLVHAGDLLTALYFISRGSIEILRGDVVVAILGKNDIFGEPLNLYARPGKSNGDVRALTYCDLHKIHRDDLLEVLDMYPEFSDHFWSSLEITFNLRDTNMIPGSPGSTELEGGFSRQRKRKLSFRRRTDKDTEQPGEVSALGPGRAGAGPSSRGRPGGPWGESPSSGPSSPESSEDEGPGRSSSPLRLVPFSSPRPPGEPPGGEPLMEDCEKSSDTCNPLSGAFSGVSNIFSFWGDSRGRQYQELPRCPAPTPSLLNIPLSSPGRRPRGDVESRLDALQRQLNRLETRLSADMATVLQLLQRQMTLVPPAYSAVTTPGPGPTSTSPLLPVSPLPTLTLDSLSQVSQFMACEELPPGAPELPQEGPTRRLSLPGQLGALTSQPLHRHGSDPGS

IC50 [1]: > 10 µM | solubility at 72 h [2]: < 4 µM | hepatic extraction ratio at 1 µM [4]: < 0.3 | hepatic extraction ratio at 1 µM [5]: < 0.17 | half-life [6]: 48 min | Cmax [7]: 479 ng/mL | concentration at 2 h [8]: 10.1 ng/mL | microsomal CLint at 1 µM [9]: 5.4 µL/min/mg | IC50 (Cytochrome P450 3A4 [10]): > 50 µM | TDI (Cytochrome P450 3A4 [11]): Not Active | Vd [12]: 0.8 L/kg | AUC(0-inf) [13]: 126 ng·h/mL | half-life [14]: 42 min | Cmax [15]: 413 ng/mL | half-life [16]: 54 min | half-life [17]: 144 min | Tmax [18]: 60 min | AUC(0-t) [19]: 22800 ng·h/mL | Cmax [20]: 9000 ng/mL | Ratio [21]: 31 | AUC(0-t) [22]: 86400 ng·h/mL | Ratio [23]: 13 | solubility at 72 h [24]: 8.4 µM (≈ 3.33 µg/mL) | fraction unbound at 6 h, 0.5 µM [25]: 0.046 | fraction unbound at 6 h, 0.5 µM [26]: 0.053
Compound: Cn1c(=O)n(CC(=O)N2CCC2)c2cc(-c3ccc(C(F)(F)F)s3)cnc21
IC50 [3]: > 30 µM
